Assay results as given in ChEMBL document CHEMBL1764950, “Diphenylamine-based retinoid antagonists: regulation of RAR and RXR function depending on the N-substituent” (Bioorg Med Chem, 2011).
Calls of active or inactive are those of the source. The rule behind the calls is not given here.

How the values were obtained:
HL-60 [1] = experiment: Induction of human HL60 cell differentiation by NBT reduction assay; format: functional, cell-based
Summary of the method: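 HL-60 cells in RPMI1640 with 5% FBS were seeded at about 8 × 10⁴ cells/mL and given compound from a 2 mM ethanol stock (final ethanol below 0.5%) for 4 days. Differentiation was scored by NBT reduction: 20 min at 37 °C with 0.2% NBT and 200 ng/mL TPA, counting formazan-positive cells among at least 200. EC₅₀ is the concentration differentiating 50% of cells with compound alone.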

HL-60 [2] = experiment: Inhibition of Am80-induced cell differentiation in human HL60 cells by NBT reduction assay; format: functional, cell-based
Summary of the method: (§1)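 Cells were co-treated with 3.3 × 10⁻¹⁰ M Am80 plus test compound (ethanol, final below 0.5%), seeded at about 8 × 10⁴ cells/mL in RPMI1640 with 5% FBS, and held 4 days. The percentage of differentiated cells was determined by NBT/TPA reduction (20 min, 37 °C), counting at least 200 cells.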

HL-60 [3] = experiment: Inhibition of Am80-induced cell differentiation in human HL60 cells at 1 x 10^-6 M after 4 days by NBT reduction assay; format: functional; conditions: HL-60, 96 h; summary of the method: as §1
HL-60 [4] = experiment: Inhibition of Am80-induced cell differentiation in human HL60 cells at 1 x 10^-7 M after 4 days by NBT reduction assay; format: functional; conditions: HL-60, 96 h; summary of the method: as §1
HL-60 [5] = experiment: Synergistic induction of human HL60 cell differentiation in presence of RAR agonist Am80 at 1 X 10^-10 M; format: functional
Summary of the method: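 Synergy was tested in HL-60 cells given test compound together with 1 × 10⁻¹⁰ M Am80 for 4 days, with each agent also assayed alone. Differentiation was scored by NBT reduction (0.2% NBT, 200 ng/mL TPA, 20 min, 37 °C; ≥200 cells). SEC₅₀ is the concentration giving 50% differentiated cells in the presence of Am80.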

[6] = biological target: Retinoic acid receptor beta (Homo sapiens) (UniProt P10826); experiment: Antagonist activity at human RARbeta expressed in COS-1 cells assessed as inhibition of Am80-induced transactivation by luciferase reporter gene assay
Chain of Retinoic acid receptor beta (Homo sapiens) (P10826 whole entry, looked up): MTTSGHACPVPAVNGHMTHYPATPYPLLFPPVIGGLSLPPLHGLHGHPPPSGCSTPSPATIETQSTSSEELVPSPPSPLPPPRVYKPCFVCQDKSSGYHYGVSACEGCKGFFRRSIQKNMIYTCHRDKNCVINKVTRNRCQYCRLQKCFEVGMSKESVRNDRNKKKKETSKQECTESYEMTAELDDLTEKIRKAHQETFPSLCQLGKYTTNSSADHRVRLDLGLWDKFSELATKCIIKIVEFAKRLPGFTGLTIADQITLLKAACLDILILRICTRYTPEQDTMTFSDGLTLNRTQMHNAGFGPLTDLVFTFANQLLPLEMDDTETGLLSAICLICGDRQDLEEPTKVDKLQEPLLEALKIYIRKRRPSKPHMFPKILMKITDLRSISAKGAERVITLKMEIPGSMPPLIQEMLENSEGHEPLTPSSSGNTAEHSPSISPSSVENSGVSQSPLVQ

[7] = tested on: Retinoid X receptor beta (Mus musculus); experiment: Antagonist activity at mouse RXRbeta expressed in COS-1 cells assessed as inhibition of PA024-induced transactivation by luciferase reporter gene assay
[8] = biological target: Retinoic acid receptor alpha (Homo sapiens) (UniProt P10276); experiment: Antagonist activity at human RARalpha expressed in COS-1 cells assessed as inhibition of Am80-induced transactivation by luciferase reporter gene assay
Chain of Retinoic acid receptor alpha (Homo sapiens) (P10276 whole entry, looked up): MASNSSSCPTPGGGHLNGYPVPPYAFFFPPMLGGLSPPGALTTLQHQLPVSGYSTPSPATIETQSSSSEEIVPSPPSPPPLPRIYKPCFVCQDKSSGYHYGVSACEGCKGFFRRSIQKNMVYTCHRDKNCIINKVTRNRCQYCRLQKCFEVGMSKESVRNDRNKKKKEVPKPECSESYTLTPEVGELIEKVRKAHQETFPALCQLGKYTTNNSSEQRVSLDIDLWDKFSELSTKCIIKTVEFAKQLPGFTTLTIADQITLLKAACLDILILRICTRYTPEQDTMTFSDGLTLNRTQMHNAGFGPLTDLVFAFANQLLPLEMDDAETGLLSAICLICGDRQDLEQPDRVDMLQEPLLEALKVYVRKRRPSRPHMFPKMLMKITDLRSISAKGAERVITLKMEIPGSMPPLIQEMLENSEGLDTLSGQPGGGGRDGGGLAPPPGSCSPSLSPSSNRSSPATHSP

[9] = biological target: Retinoic acid receptor gamma (Homo sapiens) (UniProt P13631); experiment: Antagonist activity at human RARgamma expressed in COS-1 cells assessed as inhibition of ATRA-induced transactivation by luciferase reporter gene assay
Chain of Retinoic acid receptor gamma (Homo sapiens) (P13631 whole entry, looked up): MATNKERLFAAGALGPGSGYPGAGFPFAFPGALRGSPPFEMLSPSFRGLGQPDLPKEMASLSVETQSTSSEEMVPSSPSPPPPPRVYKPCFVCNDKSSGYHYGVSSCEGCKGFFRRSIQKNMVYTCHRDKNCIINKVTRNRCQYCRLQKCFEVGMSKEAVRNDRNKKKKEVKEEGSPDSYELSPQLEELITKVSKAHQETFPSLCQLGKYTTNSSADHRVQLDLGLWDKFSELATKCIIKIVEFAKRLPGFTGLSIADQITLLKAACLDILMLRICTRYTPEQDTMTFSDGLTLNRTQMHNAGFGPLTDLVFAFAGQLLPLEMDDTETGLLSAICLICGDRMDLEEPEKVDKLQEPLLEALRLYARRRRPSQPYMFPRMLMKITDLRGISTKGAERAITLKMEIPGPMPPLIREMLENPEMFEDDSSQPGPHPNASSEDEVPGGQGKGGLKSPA

[10] = biological target: Retinoic acid receptor RXR-alpha (Mus musculus) (UniProt P28700); experiment: Antagonist activity at mouse RXRalpha expressed in COS-1 cells assessed as inhibition of PA024-induced transactivation by luciferase reporter gene assay
Chain of Retinoic acid receptor RXR-alpha (Mus musculus) (P28700 whole entry, looked up): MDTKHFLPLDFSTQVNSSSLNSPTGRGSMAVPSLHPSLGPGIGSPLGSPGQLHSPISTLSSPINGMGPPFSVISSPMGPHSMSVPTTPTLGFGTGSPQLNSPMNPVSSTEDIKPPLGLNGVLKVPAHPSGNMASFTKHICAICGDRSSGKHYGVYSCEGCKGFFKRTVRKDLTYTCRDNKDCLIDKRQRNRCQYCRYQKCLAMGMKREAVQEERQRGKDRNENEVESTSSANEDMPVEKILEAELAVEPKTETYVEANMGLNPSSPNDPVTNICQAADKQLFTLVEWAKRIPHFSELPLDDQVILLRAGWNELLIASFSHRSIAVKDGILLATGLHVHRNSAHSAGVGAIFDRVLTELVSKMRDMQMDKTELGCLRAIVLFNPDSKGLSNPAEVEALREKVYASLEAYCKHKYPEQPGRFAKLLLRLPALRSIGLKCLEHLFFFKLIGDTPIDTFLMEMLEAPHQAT

[11] = tested on: Retinoid X receptor gamma (Mus musculus); experiment: Antagonist activity at mouse RXRgamma expressed in COS-1 cells assessed as inhibition of PA024-induced transactivation by luciferase reporter gene assay

Row | Compound | Activity (HL-60 [1]) | inhibition (HL-60 [2]) | Differentiated cells % at 1 µM (HL-60 [3]) [%] | Differentiated cells % at 0.1 µM (HL-60 [4]) [%] | further results
1 | CC1(C)CCC(C)(C)c2cc(N(Cc3ccccc3)c3ccc(C(=O)O)cc3)ccc21 | inactive |  |  |  | 
2 | CC1(C)CCC(C)(C)c2cc(N(Cc3ccc4ccccc4c3)c3ccc(C(=O)O)cc3)ccc21 | inactive | Dose-dependent effect | < 10 | 30 | 
3 | CC1(C)CCC(C)(C)c2cc(N(Cc3ccc(C(F)(F)F)cc3)c3ccc(C(=O)O)cc3)ccc21 | inactive | Dose-dependent effect | < 10 |  | 
4 | CC1(C)CCC(C)(C)c2cc(N(Cc3ccccc3-c3ccccc3)c3ccc(C(=O)O)cc3)ccc21 | inactive | Dose-dependent effect | < 10 | 10 | 
5 | CC1(C)CCC(C)(C)c2cc(Nc3ccc(C(=O)O)cc3)ccc21 |  |  |  |  | SEC50 (HL-60 [5]): 2 ×10⁻⁸ M; EC50 (HL-60 [1]; Homo sapiens, HL-60, read-out: EC50): 680 nM
6 | CCCCCCCN(c1ccc(C(=O)O)cc1)c1ccc2c(c1)C(C)(C)CCC2(C)C | inactive | Dose-dependent effect | < 10 |  | inhibition [6]: Dose-dependent effect; inhibition [7]: inactive; inhibition [8]: Dose-dependent effect; inhibition [9]: Dose-dependent effect; inhibition [10]: inactive; inhibition [11]: inactive
7 | CCCCCCCCN(c1ccc(C(=O)O)cc1)c1ccc2c(c1)C(C)(C)CCC2(C)C | inactive | Dose-dependent effect | < 10 |  | 
8 | CCOc1c(F)c(F)c(CN(c2ccc(C(=O)O)cc2)c2ccc3c(c2)C(C)(C)CCC3(C)C)c(F)c1F | inactive | Dose-dependent effect | < 10 | < 10 | inhibition [6]: Dose-dependent effect; inhibition [7]: inactive; inhibition [8]: Dose-dependent effect; inhibition [9]: Dose-dependent effect; inhibition [10]: inactive; inhibition [11]: inactive
9 | CC1(C)CCC(C)(C)c2cc(N(CC3CC3)c3ccc(C(=O)O)cc3)ccc21 |  |  |  |  | SEC50 (HL-60 [5]): 8.1 ×10⁻¹⁰ M; EC50 (HL-60 [1]; hl-60): Not Active
10 | Cc1ccc(CN(c2ccc(C(=O)O)cc2)c2ccc3c(c2)C(C)(C)CCC3(C)C)cc1 | inactive | Dose-dependent effect | < 10 |  | 
